Source: PubChem BioAssay
SKN-1 inh: C. elegans SKN-1 inhibition. C. elegans VP596 Pgst-4::GFP/RFP ratio, acrylamide-induced, 24 h. AID 624304. 0.49% of 360,000 active. inhibition, % at 21.8 µM;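 active = interference check ratio from 0.5 to 1.5 plus GFP to RFP signal ratio inhibition reaching or exceeding a fixed threshold, cut at about 30% in these data, passing the limit was not always enough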
CSN inh: inhibitors of human CSN-mediated cullin deneddylation; inhibition, % at 12.5 µM; Purified CSN, SCF-Nedd8-OG deneddylation, fluorescence polarization; Q92905; AID 651999; 0.38% of 360,000 active;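 active = pattern-corrected inhibition above about 35%, with an unprinted fluorescence ratio check between 0.5 and 1.5, limit read from the data, passing the limit was not always enough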;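 also: 0% = enzyme with substrate and 100% = substrate without enzyme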
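Material: purified human Csn5 enzyme expressed in HEK293T cells / Medium: Tris buffer pH 7.5, NaCl, DTT, Tween-20, trehalose, ovalbumin / Compound dosing: 12.5 µM single point / Schedule: 90 min incubation of compound, enzyme and substrate at room temperature / Signal: fluorescence polarization of the substrate / Control set: no-enzyme wells high, enzyme-with-substrate wells low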
MT1-MMP act inh: inhibitors of human MT1-MMP activation. P50281. HT1080 RFP-PRO-GFP cells, GFP/RFP ratio fluorescence, overnight; percent of plate control window, DMSO zero. GFP/RFP ratio change, % at 20 µM. 0.061% of 360,000 active;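 active = GFP/RFP ratio change of at least 30% with cell ATP level not reduced by more than half and red fluorescence within 50% of control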
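Test system: HT1080 cells expressing an RFP-PRO-GFP fluorescent reporter construct / Compound dosing: single-point 20 µM compound, 1% DMSO / Schedule: cells overnight before dosing, compound overnight, 37 °C, 5% CO2 / Evaluation: GFP/RFP fluorescence ratio / Control set: DMSO and RFP-L50D-GFP cell wells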
Rpn11 block: Rpn11 (human) deubiquitinase inhibition; inhibition, % at 20 µM; O00487; human 26S proteasome, Ub4-pepOG fluorescence polarization; 20S core pre-blocked with epoxomicin; 0.59% of 360,000 active;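 active = inhibition at 20 µM, scaled to each plate's controls, above about 33%, limit read from the data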
SUMO1 PPI mod: SUMO1-SIM interaction modulation | P63165 | SUMO1 binding to a labelled peptide, TR-FRET, 1 h | inhibition, % at 20 µM | AID 602429 | 0.33% of 360,000 active; in the data active = inhibition above about 37%
Target sequence (P63165 whole entry, looked up): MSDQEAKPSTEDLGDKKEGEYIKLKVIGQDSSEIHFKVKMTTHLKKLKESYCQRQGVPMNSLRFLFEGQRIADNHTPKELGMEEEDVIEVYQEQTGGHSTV
DNMT1 block: DNMT1 (human) enzyme inhibition | P26358 | DNMT1 molecular beacon, Hinp1I cleavage, fluorescence | inhibition (reported as % activation of signal), % at 10 µM | 0.83% of 360,000 active | AID 588458; in the data active = inhibition above about 50%
Rpn11 confirm: Rpn11 inhibition confirmation, single concentration. 29% of 1,900 active. shares compounds with Rpn11 block. inhibition, % at 20 µM. purified human 26S proteasome, Ub4-pepOG fluorescence polarization; proteasome pretreated with epoxomicin. AID 602318
MMP-2 inh: counter-screen for RPN11 inhibitors: inhibition of human MMP-2. 4% of 1,900 active. shares compounds with Rpn11 block. recombinant MMP-2, FRET peptide cleavage fluorescence. inhibition, % at 20 µM;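 also: human MMP-2 activated beforehand with APMA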
Thrombin FP: counter-screen for RPN11 inhibitors: inhibition of bovine thrombin | shares compounds with Rpn11 block | bovine thrombin cleavage of Ub4-pepOG, fluorescence polarization | inhibition, % at 20 µM | 13% of 1,900 active | AID 602333;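 active = mean inhibition at least 40% at 20 µM, or signal 3 deviations below plate average, so some actives read negative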;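 also: plate controls were thrombin with DMSO for no effect and buffer wells lacking thrombin for full effect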
Target sequence (P00735 whole entry, looked up): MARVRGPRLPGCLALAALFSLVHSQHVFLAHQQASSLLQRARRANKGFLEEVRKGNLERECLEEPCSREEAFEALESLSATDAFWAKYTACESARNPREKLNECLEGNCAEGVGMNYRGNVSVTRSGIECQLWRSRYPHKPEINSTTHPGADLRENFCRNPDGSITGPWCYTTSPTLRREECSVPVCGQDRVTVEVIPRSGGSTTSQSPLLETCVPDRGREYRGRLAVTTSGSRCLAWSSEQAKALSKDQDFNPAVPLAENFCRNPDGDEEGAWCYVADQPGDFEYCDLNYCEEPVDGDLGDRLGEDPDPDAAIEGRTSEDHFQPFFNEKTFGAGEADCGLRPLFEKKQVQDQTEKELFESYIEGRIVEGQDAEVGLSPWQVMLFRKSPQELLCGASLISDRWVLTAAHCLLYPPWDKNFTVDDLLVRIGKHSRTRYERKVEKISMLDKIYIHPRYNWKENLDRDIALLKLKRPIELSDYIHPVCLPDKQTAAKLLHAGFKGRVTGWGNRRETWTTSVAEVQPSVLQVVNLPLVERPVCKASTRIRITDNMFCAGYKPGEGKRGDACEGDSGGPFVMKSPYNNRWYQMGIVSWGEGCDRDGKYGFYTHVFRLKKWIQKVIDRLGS
* = called active by the depositor; nt = no result given; + = active, no number. In the library only some 2.3% were active in any assay of this set; here they are far more common. Rule as the data show it, unless noted: active = inhibition above about 40%; inactive = the rest.

SMILES | SKN-1 inh | CSN inh | MT1-MMP act inh | Rpn11 block | SUMO1 PPI mod | DNMT1 block | Rpn11 confirm | MMP-2 inh | Thrombin FP
Cn1c(=O)c(NC2CCCCC2)c2c3c(cccc31)C(=O)c1ccccc1-2 | -55 | -91 | -147 | -42 | -20 | 42 | nt | nt | nt
Cc1nc2ccccc2c2oc(C(=O)N3CCC(N4CCCCC4)CC3)cc12 | -2 | 16 | -4 | 58* | 35 | -5 | 18 | -36 | 2
CSc1ccc(/C=C2\C(=N)N3N=C(CC(=O)N4CCOCC4)SC3=NC2=O)cc1 | -10 | 3 | 1 | 2 | -1 | 1 | nt | nt | nt
Cc1ccc(C2C(C#N)=C(N)SC(N)=C2C#N)c(C)c1 | 9 | -69 | -160 | nt | -9 | -12 | nt | nt | nt
CCc1nc2ccc(C(=O)N(C)CCN(C)C)cn2c1N(CC)C(=O)NCCc1ccccc1 | -2 | -2 | 0 | 0 | -9 | 6 | nt | nt | nt
O=C1O[C@@H](c2ccccc2)C[C@@H](O)C(=O)CCCCc2ccccc21 | 4 | -6 | 4 | nt | 5 | nt | nt | nt | nt
CCCN1C(=O)/C(=C/c2c(NCCCOC(C)C)nc3c(C)cccn3c2=O)SC1=S | 15 | 56* | -179 | 110* | -30 | 17 | 84* | -21 | 49*
N#Cc1c(C(F)(F)F)cc(-c2ccco2)nc1SCc1ccncc1 | 26 | 25 | -183 | 54* | -7 | -15 | 29 | -14 | 18
COc1ccc(/C(C)=N/NC(=O)c2ccncc2)cc1 | -1 | 3 | -1 | -4 | 4 | 2 | nt | nt | nt
CC(=Nc1ccc(C)cc1C)c1sc2ccccc2c1O | 11 | 6 | -72 | 38* | -19 | 1 | 25 | 10 | 2
Cc1ccc2cc(NC(=O)c3ccc(C(C)(C)C)cc3)ccc2n1 | 28 | 1 | 5 | 2 | 0 | 1 | nt | nt | nt
Cc1ccc(-c2nc3ccccc3o2)cc1NC(=S)NC(=O)c1cc2ccccc2o1 | 15 | -5 | -3 | 47* | -2 | 49 | -3 | -14 | 11
COc1cc(/C=C/c2ccc3c(Br)cc(Br)c(O)c3n2)ccc1O | 22 | 11 | -31 | 43* | 2 | -25 | -7 | 27 | -23
Cc1cccc2sc(NC(=O)C3CCCN(S(=O)(=O)c4cccc5nonc45)C3)nc12 (stereo not drawn) | -1 | 6 | -2 | 58* | -3 | -4 | 41* | -27 | -19
COc1ccccc1C(=O)Nc1cccc(SC)c1 | -13 | -2 | -4 | -1 | 3 | -1 | nt | nt | nt
CC(C)NC(=O)c1ccc(S(=O)(=O)N(C)C)cc1 | -8 | -4 | -1 | 39* | -1 | 3 | -22 | -24 | -9
Cc1[nH]c2ccccc2c1/C=C/C(=O)c1ccncc1 | 0 | 9 | -9 | 47* | -25 | 0 | 42* | -61 | 37
CCOc1ccc(/C=C2\SC(=S)N(CCC(=O)Nc3ccc(C(=O)O)cc3)C2=O)cc1 | 6 | 6 | 1 | 44* | 31 | 62* | 15 | -42 | -16
O=C(Nc1ccccc1)C1Cc2c(-c3ccco3)ccnc2O1 (stereo not drawn) | -2 | 3 | -7 | -8 | -1 | 2 | nt | nt | nt
COc1ccc(/C=C/C(=O)NCC(=O)n2nc(C)cc2C)cc1 | -10 | -6 | 3 | -8 | -12 | 4 | nt | nt | nt
Cc1cc(SCC(=O)NN)c2cc(Br)ccc2n1 | 1 | 9 | 0 | 43* | 0 | -3 | 3 | -28 | -5
CC(=O)Nc1ccc(OCCOc2ccc(/C=C3/C(=N)N4C=CSC4=NC3=O)cc2)cc1 | 12 | -4 | 3 | 8 | 2 | -16 | nt | nt | nt
CC/C(=N/Nc1cccc(Cl)c1)c1cnnc(SC)n1 | 2 | 5 | -13 | 56* | 0 | 46 | 4 | 0 | -23
CCCSc1nnc(CN2CCOCC2)n1C | -8 | -2 | 2 | 122* | 2 | 5 | -12 | -49 | -18
CC(=O)c1cccc(NC(=O)c2cccc3c(-c4cccc(C(N)=O)c4)coc23)c1 | 3 | 22 | -7 | + | 49* | -5 | 31 | -25 | 57*
SMILES | SKN-1 inh | CSN inh | MT1-MMP act inh | Rpn11 block | SUMO1 PPI mod | DNMT1 block | Rpn11 confirm | MMP-2 inh | Thrombin FP
O=C(Nc1ccccc1F)c1ccc2sc([C@@H]3O[C@H](CO)[C@H](O)[C@H](O)[C@H]3O)nc2c1 | 24 | 0 | 3 | -5 | 1 | 9 | nt | nt | nt
COc1ccc(NC(=O)C2Cc3c(-c4ccccc4)ccnc3O2)cc1OC (stereo not drawn) | 1 | 4 | 18 | 4 | 8 | -2 | nt | nt | nt
Cc1c(Cl)cccc1NC(=O)COC(=O)c1c2c(nc3ccccc13)CCN(Cc1ccccc1)C2 | 3 | -10 | -13 | 61* | -6 | -23 | -22 | -20 | -4
CSc1ccc(/C=C2\C(=N)N3N=C(CC(=O)N4CCCCC4)SC3=NC2=O)cc1 | -6 | 2 | -11 | 52* | -8 | 5 | 30 | 13 | 11
CCCC(=O)N=C1SC2CS(=O)(=O)CC2N1c1ccc(-c2nc3ccc(C)cc3s2)cc1 (stereo not drawn) | 10 | 0 | 6 | 46* | -1 | 35 | 2 | -25 | -5
CCCNC(=O)C1(C)CCN(C(=O)COCc2ccccc2)C1 (stereo not drawn) | -2 | 2 | -1 | -6 | -3 | -1 | nt | nt | nt
Cc1cc(=O)[nH]c(N/N=C/C=C/c2ccccc2)n1 | -1 | -3 | -2 | 4 | -26 | 0 | nt | nt | nt
CN1C(=O)CC(c2cn(Cc3ccccc3)c3ccccc23)C1=O (stereo not drawn) | -5 | 2 | -13 | 54* | 10 | -14 | 21 | -28 | 23
COC(=O)c1sc(N2C(=O)C(O)=C(C(=O)c3ccc(C)o3)C2c2ccco2)nc1C (stereo not drawn) | -17 | 1 | -5 | 15 | -7 | 4 | nt | nt | nt
O=[N+]([O-])c1ccc(/C=N/Nc2ccc3ccccc3c2)o1 | 12 | 23 | -30 | 41* | -24 | -15 | 25 | 9 | 13
